In one data set the test system is U87MG-tumor-bearing mice. In words: In vivo antitumor study of peptide-Dox conjugates. Further details: species or system nude mice. In outline: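 Female nude mice aged 6–7 weeks were inoculated s.c. in the axillary fossa with 1×10^7 U87MG cells. On day 7 they were split into five groups of 10. Saline, free Dox or peptide-Dox conjugates were given i.v. via the tail vein every other day for 7 doses, each equal to 5 mg/kg Dox. Body weight and caliper tumor volume, V = π/6·length·width², were recorded, along with survival.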

Data set [1] deals with U87MG, MDA-MB-231, HepG2 and L02 cells. As to the kind of experiment: Transwell cell migration assay. In kind it is cell-based, Human. The settings on record: peptides 40μM for 24 h, transwell 12 hours. A digest of the protocol: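 Cells at 60–70% confluence in 6-well plates were exposed to peptides (40 μM) for 24 h. They were then detached and 5×10^5 cells placed in transwell upper chambers, in triplicate, over DMEM + 10% FBS. After 12 h, unmigrated cells were swabbed off. Membranes were fixed in methanol and stained with 0.1% crystal violet, 30 min each. The dye was eluted with 33% acetic acid and read at OD570. % migration = treated/control OD570 × 100.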

Another data set addresses αvβ3 integrin (Homo sapiens, UniProt P05106+P06756). As to the kind of experiment: MicroScale Thermophoresis. In kind it is binding.
In the next data set the target is U87MG cells (Homo sapiens, UniProt P05106+P06756). As to the kind of experiment: Confocal cellular uptake of peptide-RhB conjugates. In kind it is cell-based. The settings on record: confocal imaging, incubation up to 4 h. In outline:
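Cells were seeded on confocal dishes at 3×10^5 per well and left 24 h to attach. Cells were washed three times with PBS (pH 7.4), imaged by laser confocal microscopy, and uptake at 2 h was quantified as mean fluorescence intensity.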

Data set [2] concerns p-FAK, p-PI3K, p-Ras in U87MG cells. In words: Western blot of αvβ3 downstream signalling. The class given is cell-based, Human. The settings on record: 64μg /mL for 48 h. For orientation: In western blotting, separated proteins are transferred to a membrane and probed.

The results in this text go back to paper PMC5436510 (Theranostics, 2017).

Square brackets hold non-standard residues; d marks the D form. Peptide text beside a SMILES is read from it.

Sequence of αvβ3 integrin (P06756 31-889): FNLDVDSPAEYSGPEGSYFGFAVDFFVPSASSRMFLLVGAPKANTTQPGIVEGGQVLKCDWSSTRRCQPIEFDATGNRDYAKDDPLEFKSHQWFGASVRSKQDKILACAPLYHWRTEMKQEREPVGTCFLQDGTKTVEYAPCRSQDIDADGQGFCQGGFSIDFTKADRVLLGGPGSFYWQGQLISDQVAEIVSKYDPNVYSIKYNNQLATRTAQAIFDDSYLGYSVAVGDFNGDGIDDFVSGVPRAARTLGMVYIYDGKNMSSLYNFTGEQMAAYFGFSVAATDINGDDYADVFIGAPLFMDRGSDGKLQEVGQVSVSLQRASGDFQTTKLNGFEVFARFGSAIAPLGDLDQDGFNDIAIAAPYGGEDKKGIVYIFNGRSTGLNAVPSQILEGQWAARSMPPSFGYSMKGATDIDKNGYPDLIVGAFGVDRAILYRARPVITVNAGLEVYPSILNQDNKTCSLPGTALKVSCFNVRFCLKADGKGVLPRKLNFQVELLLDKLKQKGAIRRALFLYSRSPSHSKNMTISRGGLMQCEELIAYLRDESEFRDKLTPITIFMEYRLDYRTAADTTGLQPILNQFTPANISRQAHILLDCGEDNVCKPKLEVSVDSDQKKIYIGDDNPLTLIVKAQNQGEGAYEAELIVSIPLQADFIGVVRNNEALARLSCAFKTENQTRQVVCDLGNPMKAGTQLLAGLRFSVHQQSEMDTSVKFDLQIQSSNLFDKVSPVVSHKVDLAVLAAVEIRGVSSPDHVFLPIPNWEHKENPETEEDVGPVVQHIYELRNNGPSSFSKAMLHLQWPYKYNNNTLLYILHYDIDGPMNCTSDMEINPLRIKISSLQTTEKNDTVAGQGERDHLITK
Sequence of αvβ3 integrin (P06756 891-1048): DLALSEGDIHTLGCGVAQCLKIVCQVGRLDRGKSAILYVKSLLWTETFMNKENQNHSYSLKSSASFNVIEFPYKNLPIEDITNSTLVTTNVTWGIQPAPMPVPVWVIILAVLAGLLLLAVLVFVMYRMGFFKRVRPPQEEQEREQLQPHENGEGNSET
Sequence of αvβ3 integrin (P05106 27-788): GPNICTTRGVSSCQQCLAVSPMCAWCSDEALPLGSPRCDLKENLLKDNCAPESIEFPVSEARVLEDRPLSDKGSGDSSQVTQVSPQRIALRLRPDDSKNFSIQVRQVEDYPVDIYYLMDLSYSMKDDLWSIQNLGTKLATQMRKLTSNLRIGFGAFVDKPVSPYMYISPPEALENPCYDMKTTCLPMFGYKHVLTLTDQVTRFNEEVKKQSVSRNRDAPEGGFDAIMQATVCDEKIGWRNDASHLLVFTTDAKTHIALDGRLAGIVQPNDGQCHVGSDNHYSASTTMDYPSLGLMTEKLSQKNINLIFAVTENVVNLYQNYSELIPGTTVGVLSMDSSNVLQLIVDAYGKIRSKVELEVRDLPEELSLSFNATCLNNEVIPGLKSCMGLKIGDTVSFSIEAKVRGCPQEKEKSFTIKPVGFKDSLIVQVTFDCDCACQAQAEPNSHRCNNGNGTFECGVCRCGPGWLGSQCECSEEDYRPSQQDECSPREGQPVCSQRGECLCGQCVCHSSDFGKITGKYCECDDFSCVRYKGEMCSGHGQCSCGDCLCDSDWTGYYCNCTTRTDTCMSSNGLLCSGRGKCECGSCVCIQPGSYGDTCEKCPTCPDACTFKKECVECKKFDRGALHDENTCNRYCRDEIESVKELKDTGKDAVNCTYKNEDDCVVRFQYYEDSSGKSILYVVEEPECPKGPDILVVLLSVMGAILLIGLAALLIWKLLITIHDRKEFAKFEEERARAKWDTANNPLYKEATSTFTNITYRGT
Sequence of U87MG cells (P06756 31-1048): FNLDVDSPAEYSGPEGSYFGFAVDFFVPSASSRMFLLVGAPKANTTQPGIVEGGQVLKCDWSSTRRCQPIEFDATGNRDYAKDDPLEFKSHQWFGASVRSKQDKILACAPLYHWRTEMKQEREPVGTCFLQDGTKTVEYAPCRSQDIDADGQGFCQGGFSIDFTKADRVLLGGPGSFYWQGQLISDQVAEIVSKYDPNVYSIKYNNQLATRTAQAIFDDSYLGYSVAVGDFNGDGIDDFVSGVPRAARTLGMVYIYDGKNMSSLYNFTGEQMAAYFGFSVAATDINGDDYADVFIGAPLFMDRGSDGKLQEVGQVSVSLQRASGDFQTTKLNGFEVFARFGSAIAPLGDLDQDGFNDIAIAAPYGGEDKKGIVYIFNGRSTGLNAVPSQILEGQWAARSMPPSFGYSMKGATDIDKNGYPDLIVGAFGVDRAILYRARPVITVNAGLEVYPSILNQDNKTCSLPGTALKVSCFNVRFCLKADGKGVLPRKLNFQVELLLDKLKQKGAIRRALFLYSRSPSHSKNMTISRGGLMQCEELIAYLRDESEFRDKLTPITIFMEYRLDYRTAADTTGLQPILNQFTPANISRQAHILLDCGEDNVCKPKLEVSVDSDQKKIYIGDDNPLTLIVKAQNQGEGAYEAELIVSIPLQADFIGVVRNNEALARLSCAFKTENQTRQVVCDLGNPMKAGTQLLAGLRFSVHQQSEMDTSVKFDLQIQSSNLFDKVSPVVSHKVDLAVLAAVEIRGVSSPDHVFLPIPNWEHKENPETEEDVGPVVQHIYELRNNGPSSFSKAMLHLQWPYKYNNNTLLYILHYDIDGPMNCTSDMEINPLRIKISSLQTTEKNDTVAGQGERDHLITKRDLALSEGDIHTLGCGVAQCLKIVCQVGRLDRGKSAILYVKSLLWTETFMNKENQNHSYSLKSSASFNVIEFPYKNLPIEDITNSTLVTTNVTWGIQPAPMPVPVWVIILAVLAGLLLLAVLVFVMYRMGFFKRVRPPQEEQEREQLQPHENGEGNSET
Sequence of U87MG cells (P05106 27-788): as the sequence (P05106 27-788) above

As to `COc1cccc2c1C(=O)c1c(O)c3c(c(O)c1C2=O)C[C@@](O)(C(=O)CO)C[C@@H]3O[C@H]1C[C@H](N)[C@H](O)[C@H](C)O1` [Dox, doxorubicin], the “survival rate (in words)” value in the data set with U87MG-tumor-bearing mice (15-day treatment) is reported as “lowest survival rate”. Moreover, the body weight result in the data set with U87MG-tumor-bearing mice (15-day treatment, dose 5mg/kg of Dox) was “continual decrease in body weight”. The “histopathology (H&E) toxicity in organs” value in the data set with U87MG-tumor-bearing mice (after the 15-day treatment) was “obvious cardiotoxicity and hepatotoxicity”.
On to `CC(=O)O[C@H]1C(=O)[C@@]2(C)[C@H]([C@H](OC(=O)c3ccccc3)[C@]3(O)C[C@H](OC(=O)[C@H](O)[C@@H](NC(=O)c4ccccc4)c4ccccc4)C(C)=C1C3(C)C)[C@]1(OC(C)=O)CO[C@@H]1C[C@@H]2O` [PTX], for which the “cell migration compared with the controls” value in data set [1] was “strong inhibition on cell migration”.
A word on the Kd: it is the constant that tells how readily two partners part at equilibrium. A lower Kd goes with tighter binding. In the case of `CSCC[C@H](NC(=O)[C@H](CC(N)=O)NC(=O)[C@@H](CCCNC(=N)N)NC(=O)[C@H](Cc1c[nH]c2ccccc12)NC(=O)[C@@H](N)CCCNC(=N)N)C(=O)O` [RWrNM] (H-RW[dR]NM-OH), at αvβ3 integrin, the Kd came to 8.61 ± 1.35 nM.
On αvβ3 integrin, `N=C(N)NCCC[C@H](N)C(=O)N[C@@H](Cc1c[nH]c2ccccc12)C(=O)N[C@H](CCCNC(=N)N)C(=O)O` [RWr] (H-Arg-Trp-[dR]-OH) returned a Kd of 33.6 ± 4.56 nM.
For the molecule `CCN(CC)c1ccc2c(-c3ccccc3C(=O)O)c3ccc(=[N+](CC)CC)cc-3oc2c1` [RhB, Rhodamine B], the “cellular uptake (RhB fluorescence)” value at U87MG cells is given as “no fluorescence was observed”.
Consider `CCN(CC)CCNC(=O)c1c(C)[nH]c(/C=C2\C(=O)Nc3ccc(F)cc32)c1C` [Sunitinib], for which, in data set [1], the “cell migration compared with the controls” value is given as “strong inhibition on cell migration”.
`N=C(N)NCCC[C@@H]1NC(=O)[C@H](CCCCN)NC(=O)[C@@H](Cc2ccc(O)cc2)NC(=O)[C@H](CC(=O)O)NC(=O)CNC1=O` [c(RGDyK)]: the “cell migration compared with the controls” value in data set [1] was “obvious decrease in cell migration”. Moreover, the “levels of phosphorylated signalling proteins” value in data set [2] was “decreased the levels of p-FAK, p-PI3K, and p-Ras proteins”.
